Assay results taken from ChEMBL document CHEMBL1157593, “Structure-based design, synthesis, and biological studies of new anticancer norindenoisoquinoline topoisomerase I inhibitors” (2010).
Active and inactive are the calls of the source. The rule behind the calls is not given here.

How the values were obtained:
[1] = biological target: T1, DNA topoisomerase 1 (Homo sapiens) (UniProt P11387); assay: Inhibition of human recombinant topoisomerase-1-mediated 117bp DNA oligonucleotide cleavage at 10 uM by PAGE
T1 sequence (whole entry): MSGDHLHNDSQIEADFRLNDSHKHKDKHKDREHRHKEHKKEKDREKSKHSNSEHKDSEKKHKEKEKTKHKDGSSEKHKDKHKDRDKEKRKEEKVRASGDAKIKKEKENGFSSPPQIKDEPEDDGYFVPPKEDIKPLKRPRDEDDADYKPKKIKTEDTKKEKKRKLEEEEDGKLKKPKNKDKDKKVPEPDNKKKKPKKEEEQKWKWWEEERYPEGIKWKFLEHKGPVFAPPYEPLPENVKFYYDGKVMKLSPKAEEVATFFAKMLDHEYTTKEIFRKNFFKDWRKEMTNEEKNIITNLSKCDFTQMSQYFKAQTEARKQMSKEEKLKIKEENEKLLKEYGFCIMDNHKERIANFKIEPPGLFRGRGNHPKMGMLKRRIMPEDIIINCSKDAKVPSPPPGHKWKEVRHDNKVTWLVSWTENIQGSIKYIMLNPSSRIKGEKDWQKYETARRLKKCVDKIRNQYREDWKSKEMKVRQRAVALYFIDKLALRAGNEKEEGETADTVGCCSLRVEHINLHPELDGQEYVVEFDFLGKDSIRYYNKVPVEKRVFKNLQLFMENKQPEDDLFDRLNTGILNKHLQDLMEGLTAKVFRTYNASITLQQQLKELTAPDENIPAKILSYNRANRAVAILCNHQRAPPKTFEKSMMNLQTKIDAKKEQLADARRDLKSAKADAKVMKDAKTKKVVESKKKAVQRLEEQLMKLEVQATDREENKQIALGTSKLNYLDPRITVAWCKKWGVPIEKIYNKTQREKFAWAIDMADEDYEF
Method in brief: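 About 2 nM of it is incubated with recombinant Top1 in 10 mM Tris-HCl pH 7.5, 50 mM KCl, 5 mM MgCl2, 0.1 mM EDTA and 15 μg/mL BSA, with compound, for 20 min at 25 °C. Reactions are stopped with 0.5% SDS, run on 20% denaturing PAGE, and cleavage is scored semiquantitatively (0 to ++++) against 1 μM CPT.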

CAKI-1 = assay: Antiproliferative activity against human Caki1 cells; type: functional
HCC 2998 = assay: Antiproliferative activity against human HCC2998 cells; type: functional
SR = assay: Antiproliferative activity against human SR cells; type: functional
UACC-62 = assay: Antiproliferative activity against human UACC62 cells; type: functional
CCRF-CEM = assay: Antiproliferative activity against human CCRF-CEM cells; type: functional
NCI-H460 = assay: Antiproliferative activity against human NCI-H460 cells; type: functional
COLO 205 = assay: Antiproliferative activity against human COLO205 cells; type: functional
IGROV-1 = assay: Antiproliferative activity against human IGROV1 cells; type: functional
SF-295 = assay: Antiproliferative activity against human SF295 cells; type: functional
SF-539 = assay: Antiproliferative activity against human SF539 cells; type: functional
SN12C = assay: Antiproliferative activity against human SN12C cells; type: functional
RPMI-8226 = assay: Antiproliferative activity against human RPMI8226 cells; type: functional
MCF7 = assay: Antiproliferative activity against human MCF7 cells; type: functional
ACHN = assay: Antiproliferative activity against human ACHN cells; type: functional
DU-145 = assay: Antiproliferative activity against human DU145 cells; type: functional
HCT-116 = assay: Antiproliferative activity against human HCT116 cells; type: functional
OVCAR-3 = assay: Antiproliferative activity against human OVCAR-3 cells; type: functional
MOLT-4 = assay: Antiproliferative activity against human MOLT4 cells; type: functional
HOP-62 = assay: Antiproliferative activity against human HOP62 cells; type: functional
U-251 = assay: Antiproliferative activity against human U251 cells; type: functional
MDA-MB-435 = assay: Antiproliferative activity against human MDA-MB-435 cells; type: functional

COc1cc2cnc3c(c2cc1OC)Cc1c-3cc2c(c1CN1CCN(C)CC1)OCO2
inhibition [1]: Active

COc1cc2cnc3c(c2cc1OC)Cc1c-3cc2c(c1Cn1ccnc1)OCO2
inhibition [1]: Active | GI50 (CAKI-1): 290 nM | GI50 (HCC 2998): 1100 nM | GI50 (SR): 12 nM | GI50 (UACC-62): 210 nM | GI50 (CCRF-CEM): 37 nM | GI50 (NCI-H460): 130 nM | GI50 (COLO 205): 510 nM | GI50 (IGROV-1): 120 nM | GI50 (SF-295): 150 nM | GI50 (SF-539): 280 nM | GI50 (SN12C): 600 nM | GI50 (RPMI-8226): 41 nM | GI50 (MCF7): 90 nM | GI50 (ACHN): 280 nM | GI50 (DU-145): 260 nM | GI50 (HCT-116): 160 nM | GI50 (OVCAR-3): 210 nM | GI50 (MOLT-4): 60 nM | GI50 (HOP-62): 350 nM | GI50 (U-251): 160 nM

COc1cc2cnc3c(c2cc1OC)Cc1c-3cc2c(c1CN(C)C)OCO2
inhibition [1]: Active | GI50 (MDA-MB-435): 16000 nM | GI50 (UACC-62): 12000 nM | GI50 (SF-539): 14000 nM | GI50 (SN12C): 13000 nM | GI50 (DU-145): 1600 nM | GI50 (HCT-116): 1500 nM | GI50 (OVCAR-3): 1400 nM | GI50 (HOP-62): 6700 nM

COc1cc2cnc3c(c2cc1OC)Cc1c-3cc2c(c1C)OCO2
inhibition [1]: Active | GI50 (MDA-MB-435): > 100000 nM | GI50 (UACC-62): 700 nM | GI50 (SF-539): 4600 nM | GI50 (SN12C): > 100000 nM | GI50 (DU-145): > 100000 nM | GI50 (HCT-116): 890 nM | GI50 (OVCAR-3): 5800 nM | GI50 (HOP-62): 7300 nM

COc1cc2cnc3c(c2cc1OC)Cc1cc2c(cc1-3)OCO2
inhibition [1]: Active | GI50 (MDA-MB-435): < 10 nM | GI50 (UACC-62): < 10 nM | GI50 (SF-539): < 10 nM | GI50 (SN12C): > 100000 nM | GI50 (DU-145): 28 nM | GI50 (HCT-116): > 100000 nM | GI50 (HOP-62): 72 nM

COc1cc2cnc3c(c2cc1OC)Cc1c-3cc2c(c1CN(C)CCN(C)C)OCO2
inhibition [1]: Active | GI50 (UACC-62): 730 nM | GI50 (SF-539): 11000 nM | GI50 (SN12C): > 100000 nM | GI50 (DU-145): 3400 nM | GI50 (HCT-116): 1900 nM | GI50 (OVCAR-3): 7400 nM | GI50 (HOP-62): 1500 nM

COc1cc2cnc3c(c2cc1OC)Cc1c-3cc2c(c1CN1CCOCC1)OCO2
GI50 (UACC-62): 100000 nM | GI50 (SF-539): 1800 nM | GI50 (SN12C): 2300 nM | GI50 (DU-145): 1900 nM | GI50 (HCT-116): 1400 nM | GI50 (OVCAR-3): 1700 nM | GI50 (HOP-62): 2100 nM

CC[C@@]1(O)C(=O)OCc2c1cc1n(c2=O)Cc2cc3ccccc3nc2-1 [CAMPTOTHECIN]
GI50 (MDA-MB-435): 40 nM | GI50 (UACC-62): 10 nM | GI50 (SF-539): 10 nM | GI50 (SN12C): 20 nM | GI50 (DU-145): 10 nM | GI50 (HCT-116): 30 nM | GI50 (HOP-62): 10 nM

COc1cc2cnc3c(c2cc1OC)Cc1c-3cc2c(c1CN1CCCC1)OCO2
inhibition [1]: Active | GI50 (MDA-MB-435): 2500 nM | GI50 (UACC-62): 6700 nM | GI50 (SF-539): 1900 nM | GI50 (SN12C): 4400 nM | GI50 (DU-145): 730 nM | GI50 (HCT-116): 640 nM | GI50 (OVCAR-3): 730 nM | GI50 (HOP-62): 1200 nM

COc1cc2c3c(n(C)c(=O)c2cc1OC)-c1cc2c(cc1C3=O)OCO2
inhibition [1]: Active | GI50 (MDA-MB-435): 96000 nM | GI50 (UACC-62): 4200 nM | GI50 (SF-539): 41000 nM | GI50 (SN12C): 68000 nM | GI50 (DU-145): 37000 nM | GI50 (HCT-116): 35000 nM | GI50 (HOP-62): 1300 nM
